Test results taken from ChEMBL document CHEMBL1140681, “Structure-based design of alpha-amido aldehyde containing gluten peptide analogues as modulators of HLA-DQ2 and transglutaminase 2” (Bioorg Med Chem, 2007).
The source made the active and inactive calls. The rule behind the calls is not given here. Square brackets hold non-standard residues; d marks the D form. Peptide text beside a SMILES is read from it. * marks the point of attachment. 5FAM = O=C1OC2(c3ccc(O)cc3Oc3cc(O)ccc32)c2ccc(C(=O)*)cc21; Orn = NCCC[C@H](N)C(=O)O; Dab = NCC[C@H](N)C(=O)O; Dap = NC[C@H](N)C(=O)O; Glyoxylyl = O=CC(=O)*

Legend:
[1] = Enhancement of antigen presentation in HLA-DQ2 homozygous B-lymphoblastoid VAVY cells; format: functional, cell-based, Homo sapiens
In short: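 VAVY cells γ-irradiated (12,000 rads), pulsed with peptides for 10 h, washed by centrifugation, then co-cultured 1:1 with DQ2-αI-responsive polyclonal T cells for 48 h. [³H]thymidine (1 μCi/well) added for 18–24 h; incorporated radioactivity counted as a measure of surface peptide-DQ2 complexes; EC50 derived from titration.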

[2] = target: T1, Protein-glutamine gamma-glutamyltransferase (Homo sapiens) (UniProt P21980); assay: Inhibition of human recombinant TG2 at 750 uM
T1 sequence (whole entry): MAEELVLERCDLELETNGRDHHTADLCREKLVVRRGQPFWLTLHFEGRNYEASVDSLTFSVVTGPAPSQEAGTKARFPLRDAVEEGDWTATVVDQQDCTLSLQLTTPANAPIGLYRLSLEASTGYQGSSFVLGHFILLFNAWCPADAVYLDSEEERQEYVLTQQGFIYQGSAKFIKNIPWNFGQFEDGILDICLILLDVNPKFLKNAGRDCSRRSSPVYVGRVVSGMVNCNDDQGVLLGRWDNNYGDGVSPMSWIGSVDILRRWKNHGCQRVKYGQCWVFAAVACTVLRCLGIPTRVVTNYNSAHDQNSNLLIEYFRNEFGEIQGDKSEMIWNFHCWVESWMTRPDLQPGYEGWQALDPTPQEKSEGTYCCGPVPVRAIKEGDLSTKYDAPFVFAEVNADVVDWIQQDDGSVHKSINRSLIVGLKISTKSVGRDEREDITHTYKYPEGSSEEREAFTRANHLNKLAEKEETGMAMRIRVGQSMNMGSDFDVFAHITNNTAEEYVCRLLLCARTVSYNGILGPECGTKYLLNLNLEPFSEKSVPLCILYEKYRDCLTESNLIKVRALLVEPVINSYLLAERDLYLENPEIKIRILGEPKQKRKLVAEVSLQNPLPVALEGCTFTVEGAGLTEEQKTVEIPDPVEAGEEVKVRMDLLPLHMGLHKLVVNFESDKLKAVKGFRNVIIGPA

[3] = target: T2, Protein-glutamine gamma-glutamyltransferase (Homo sapiens, UniProt P21980); assay: Inhibition of human recombinant TG2
T2 sequence (P21980 whole entry): T1 sequence (whole entry)
In short: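 Continuous spectrophotometric coupled deamidation assay with recombinant human TG2: MOPS buffer pH 7.2 with CaCl2, EDTA, α-ketoglutarate, glutamate dehydrogenase and NADH; Z-Gln-Gly substrate (10–40 mM); reaction started by adding TG2. Velocities from linear regression; Ki by non-linear fitting of velocity vs ZQG to Michaelis-Menten with Vmax fixed at the uninhibited value.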

[4] = target: T1, Protein-glutamine gamma-glutamyltransferase (Homo sapiens); assay: Inhibition of human recombinant TG2 at 100 uM
[5] = target: T1, Protein-glutamine gamma-glutamyltransferase (Homo sapiens); assay: Inhibition of human recombinant TG2 at 500 uM
VAVY = assay: Induction of cell proliferation in HLA-DQ2 homozygous B-lymphoblastoid VAVY cells at 10 uM after overnight incubation; format: functional, cell-based; conditions: Homo sapiens
In short: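 γ-Irradiated (12,000 rads) VAVY cells at 2×10^6 cells/ml pulsed with 10 μM peptide for 2 h or overnight, then washed out by centrifugation (800g, 3 min, 4°C). Re-suspended APCs (1×10^6/ml) co-cultured 48 h with equal volume of P28 TCL1 T cells (1×10^6/ml); [³H]thymidine 1 μCi/well for 18–24 h; proliferation by scintillation counting.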

SMILES | EC50 [1] | Ki [3] | also measured
CC(C)C[C@H](NC(=O)[C@H](NC(=O)C=O)NC(=O)[C@@H]1CCCN1C(=O)[C@H](CCC(N)=O)NC(=O)[C@@H]1CCCN1)C(=O)N1CCC[C@H]1C(=O)N[C@@H](Cc1ccccc1)C(=O)O |  |  | Activity [2]: inactive
CC(C)C[C@H](NC(=O)[C@H](CCCNC(=O)C=O)NC(=O)[C@@H]1CCCN1C(=O)[C@H](CCC(N)=O)NC(=O)[C@@H]1CCCN1)C(=O)N1CCC[C@H]1C(=O)N[C@@H](Cc1ccccc1)C(=O)O (H-PQP[Orn](Glyoxylyl)LPF-OH) |  | 200 µM | 
CC(=O)NCC[C@H](NC(=O)[C@@H]1CCCN1C(=O)[C@H](CCC(N)=O)NC(=O)[C@@H]1CCCN1C(=O)c1ccc2c(c1)C(=O)OC21c2ccc(O)cc2Oc2cc(O)ccc21)C(=O)N[C@@H](CC(C)C)C(=O)N1CCC[C@H]1C(=O)N[C@@H](Cc1ccccc1)C(=O)O (5FAM-PQP[Dab](Ac)LPF-OH) |  |  | Activity [4]: inactive
CC(C)C[C@H](NC(=O)c1ccc2c(c1)C(=O)OC21c2ccc(O)cc2Oc2cc(O)ccc21)C(=O)N[C@@H](CCC(N)=O)C(=O)N[C@@H](CC(C)C)C(=O)N[C@@H](CCC(N)=O)C(=O)N1CCC[C@H]1C(=O)N[C@@H](Cc1ccccc1)C(=O)N1CCC[C@H]1C(=O)N[C@@H](CCC(N)=O)C(=O)N1CCC[C@H]1C(=O)N[C@@H](CCC(=O)O)C(=O)N[C@@H](CC(C)C)C(=O)N1CCC[C@H]1C(=O)N[C@@H](Cc1ccc(O)cc1)C(=O)N1CCC[C@H]1C(=O)N[C@@H](CCC(N)=O)C(=O)N1CCC[C@H]1C(=O)N[C@@H](CCC(=O)O)C(=O)N[C@@H](CC(C)C)C(=O)N1CCC[C@H]1C(=O)N[C@@H](Cc1ccc(O)cc1)C(=O)O (5FAM-LQLQPFPQPELPYPQPELPY-OH) | 0.016 µM |  | 
CC(C)C[C@H](NC(=O)[C@H](CCCCNC(=O)C=O)NC(=O)[C@@H]1CCCN1C(=O)[C@H](CCC(N)=O)NC(=O)[C@@H]1CCCN1)C(=O)N1CCC[C@H]1C(=O)N[C@@H](Cc1ccccc1)C(=O)O (H-PQPK(Glyoxylyl)LPF-OH) |  |  | Activity [5]: inactive
CC(C)C[C@H](NC(=O)[C@H](CNC(=O)C=O)NC(=O)[C@@H]1CCCN1C(=O)[C@H](CCC(N)=O)NC(=O)[C@@H]1CCCN1)C(=O)N1CCC[C@H]1C(=O)N[C@@H](Cc1ccccc1)C(=O)O (H-PQP[Dap](Glyoxylyl)LPF-OH) |  | 300 µM | 
CC(C)C[C@H](NC(=O)c1ccc2c(c1)C(=O)OC21c2ccc(O)cc2Oc2cc(O)ccc21)C(=O)N[C@@H](CCC(N)=O)C(=O)N1CCC[C@H]1C(=O)N[C@@H](Cc1ccccc1)C(=O)N1CCC[C@H]1C(=O)N[C@@H](CNC(=O)C=O)C(=O)N1CCC[C@H]1C(=O)N[C@@H](CCC(=O)O)C(=O)N[C@@H](CC(C)C)C(=O)N1CCC[C@H]1C(=O)N[C@@H](Cc1ccc(O)cc1)C(=O)O (5FAM-LQPFP[Dap](Glyoxylyl)PELPY-OH) | 1 µM |  | Activity (VAVY): Active

More lines, main results first:

EC50 [1] | Ki [3] | SMILES | also measured
0.039 µM |  | CC(C)C[C@H](NC(=O)c1ccc2c(c1)C(=O)OC21c2ccc(O)cc2Oc2cc(O)ccc21)C(=O)N[C@@H](CCC(N)=O)C(=O)N[C@@H](CC(C)C)C(=O)N[C@@H](CCC(N)=O)C(=O)N1CCC[C@H]1C(=O)N[C@@H](Cc1ccccc1)C(=O)N1CCC[C@H]1C(=O)N[C@@H](CNC(=O)C=O)C(=O)N1CCC[C@H]1C(=O)N[C@@H](CCC(=O)O)C(=O)N[C@@H](CC(C)C)C(=O)N1CCC[C@H]1C(=O)N[C@@H](Cc1ccc(O)cc1)C(=O)N1CCC[C@H]1C(=O)N[C@@H](CNC(=O)C=O)C(=O)N1CCC[C@H]1C(=O)N[C@@H](CCC(=O)O)C(=O)N[C@@H](CC(C)C)C(=O)N1CCC[C@H]1C(=O)N[C@@H](Cc1ccc(O)cc1)C(=O)O (5FAM-LQLQPFP[Dap](Glyoxylyl)PELPYP[Dap](Glyoxylyl)PELPY-OH) | 
3.3 µM |  | CC(C)C[C@H](NC(=O)c1ccc2c(c1)C(=O)OC21c2ccc(O)cc2Oc2cc(O)ccc21)C(=O)N[C@@H](CCC(N)=O)C(=O)N1CCC[C@H]1C(=O)N[C@@H](Cc1ccccc1)C(=O)N1CCC[C@H]1C(=O)N[C@@H](CCC(N)=O)C(=O)N1CCC[C@H]1C(=O)N[C@@H](CCC(=O)O)C(=O)N[C@@H](CC(C)C)C(=O)N1CCC[C@H]1C(=O)N[C@@H](Cc1ccc(O)cc1)C(=O)O (5FAM-LQPFPQPELPY-OH) | 
 | 40 µM | CC(C)C[C@H](NC(=O)[C@H](CCNC(=O)C=O)NC(=O)[C@@H]1CCCN1C(=O)[C@H](CCC(N)=O)NC(=O)[C@@H]1CCCN1)C(=O)N1CCC[C@H]1C(=O)N[C@@H](Cc1ccccc1)C(=O)O (H-PQP[Dab](Glyoxylyl)LPF-OH) | 
